Measurements from ChEMBL document CHEMBL5303300, “EUbOPEN Chemogenomics Library - Multiplex” (2023).
“And” between values parts separate entries of the source, which are not always exact repeats. Identical values can stand only once.

Test system: Fibroblast
Assay: Multiplex assay against human fibroblast
Format: toxicity, cell-based
Conditions: number of replicates 2
Method in brief: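 Values for tubulin, mitochondrial-mass and membrane-permeability phenotypes are per cents of cells with healthy nuclei. These cells were identified by CellPathfinder machine-learning gating of live cells that had been stained at seeding with Hoechst33342, BioTracker Green Microtubule Cytoskeleton Dye, MitoTracker Red and Annexin V Alexa Fluor 680 and imaged on a CQ1 microscope at 37°C and 5% CO2 after compound addition. The gating first set Hoechst high-intensity objects apart from normal cells, then split normal cells into healthy, pyknosed or fragmented nuclei, and pyknosed cells into mitotic or apoptotic.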

[1] = 12 h, 1 µM, compound concentration 1 uM
[2] = 12 h, 10 µM, compound concentration 10 uM
[3] = 24 h, 1 µM, compound concentration 1 uM
[4] = 24 h, 10 µM, compound concentration 10 uM
[5] = 48 h, 1 µM, compound concentration 1 uM
[6] = 48 h, 10 µM, compound concentration 10 uM

`CCN1CCN(Cc2ccc(C(=O)Nc3ccc(C)c(Oc4ccc5c(c4)CC(=O)N5)c3)cc2C(F)(F)F)CC1.Cl.Cl` was tested, and the “Population Apoptotic (%)” value [1] was 32% and 37%, the “Population Fragmented Nuclei (%)” value [1] was 14% and 13% and the “Population Healthy Nuclei (%)” value [1] was 59% and 62%. The “Population Hoechst High Intensity Objects (%)” value [1] was 0%, the “Population Membrane Permeable-Phenotype (%)” value [1] was 2% and 6% and the “Population Mitochondria Different-Phenotype (%)” value [1] was 2% and 1%. The “Population Mitotic Cells (%)” value [1] was 67% and 62%, the “Population Normal (%)” value [1] was 100% and 99% and the “Population Pyknosed Nuclei (%)” value [1] was 25% and 23%. The “Population Tubulin-Different-Phenotype (%)” value [1] was 27%, the “Total Cell Count” value [1] was 230 and 264 and the “Population Apoptotic (%)” value [2] was 47% and 35%. For the same molecule, the “Population Fragmented Nuclei (%)” value [2] was 22% and 13%, the “Population Healthy Nuclei (%)” value [2] was 58% and 61% and the “Population Hoechst High Intensity Objects (%)” value [2] was 0%. For the same molecule, the “Population Membrane Permeable-Phenotype (%)” value [2] was 8%, the “Population Mitochondria Different-Phenotype (%)” value [2] was 11% and 14% and the “Population Mitotic Cells (%)” value [2] was 52% and 64%. The “Population Normal (%)” value [2] was 99% and 100%, the “Population Pyknosed Nuclei (%)” value [2] was 18% and 25% and the “Population Tubulin-Different-Phenotype (%)” value [2] was 78% and 73%. The “Total Cell Count” value [2] was 298 and 282, the “Population Apoptotic (%)” value [3] was 47% and 46% and the “Population Fragmented Nuclei (%)” value [3] was 21% and 16%. The “Population Healthy Nuclei (%)” value [3] was 61% and 59%, the “Population Hoechst High Intensity Objects (%)” value [3] was 0% and the “Population Membrane Permeable-Phenotype (%)” value [3] was 3% and 1%. The “Population Mitochondria Different-Phenotype (%)” value [3] was 2% and 4%, the “Population Mitotic Cells (%)” value [3] was 52% and 53% and the “Population Normal (%)” value [3] was 99% and 100%. For the same molecule, the “Population Pyknosed Nuclei (%)” value [3] was 17% and 23%, the “Population Tubulin-Different-Phenotype (%)” value [3] was 28% and 20% and the “Total Cell Count” value [3] was 278 and 269. The “Population Apoptotic (%)” value [4] was 59% and 68%, the “Population Fragmented Nuclei (%)” value [4] was 15% and 7% and the “Population Healthy Nuclei (%)” value [4] was 57% and 51%. The “Population Hoechst High Intensity Objects (%)” value [4] was 0% and 1%, the “Population Membrane Permeable-Phenotype (%)” value [4] was 8% and 5% and the “Population Mitochondria Different-Phenotype (%)” value [4] was 27% and 45%. The “Population Mitotic Cells (%)” value [4] was 40% and 31%, the “Population Normal (%)” value [4] was 99% and 98% and the “Population Pyknosed Nuclei (%)” value [4] was 26% and 40%. The “Population Tubulin-Different-Phenotype (%)” value [4] was 89% and 78%, the “Total Cell Count” value [4] was 258 and 216 and the “Population Apoptotic (%)” value [5] was 88% and 73%. For the same molecule, the “Population Fragmented Nuclei (%)” value [5] was 23% and 20%, the “Population Healthy Nuclei (%)” value [5] was 67% and 61% and the “Population Hoechst High Intensity Objects (%)” value [5] was 0%. The “Population Membrane Permeable-Phenotype (%)” value [5] was 4% and 6%, the “Population Mitochondria Different-Phenotype (%)” value [5] was 4% and 5% and the “Population Mitotic Cells (%)” value [5] was 12% and 26%. For the same molecule, the “Population Normal (%)” value [5] was 100% and 99%, the “Population Pyknosed Nuclei (%)” value [5] was 8% and 18% and the “Population Tubulin-Different-Phenotype (%)” value [5] was 28% and 27%. For the same molecule, the “Total Cell Count” value [5] was 282 and 246, the “Population Apoptotic (%)” value [6] was 89% and 92% and the “Population Fragmented Nuclei (%)” value [6] was 9% and 18%. The “Population Healthy Nuclei (%)” value [6] was 44% and 41%, the “Population Hoechst High Intensity Objects (%)” value [6] was 1% and 2% and the “Population Membrane Permeable-Phenotype (%)” value [6] was 13% and 12%. For the same molecule, the “Population Mitochondria Different-Phenotype (%)” value [6] was 48% and 61%, the “Population Mitotic Cells (%)” value [6] was 10% and 7% and the “Population Normal (%)” value [6] was 98% and 97%. The “Population Pyknosed Nuclei (%)” value [6] was 46% and 39%, the “Population Tubulin-Different-Phenotype (%)” value [6] was 78% and 93% and the “Total Cell Count” value [6] was 190 and 197.

In the case of `CN1CCc2cc(Cl)c(O)cc2[C@@H](c2ccccc2)C1.Cl`, the “Population Apoptotic (%)” value [1] is reported as 46% and 55%, the “Population Fragmented Nuclei (%)” value [1] is reported as 10% and 17% and the “Population Healthy Nuclei (%)” value [1] is reported as 63%. For the same molecule, the “Population Hoechst High Intensity Objects (%)” value [1] was 1% and 0%, the “Population Membrane Permeable-Phenotype (%)” value [1] was 10% and 6% and the “Population Mitochondria Different-Phenotype (%)” value [1] was 1% and 4%. The “Population Mitotic Cells (%)” value [1] was 53% and 44%, the “Population Normal (%)” value [1] was 98% and 99% and the “Population Pyknosed Nuclei (%)” value [1] was 26% and 18%. For the same molecule, the “Population Tubulin-Different-Phenotype (%)” value [1] was 15% and 14%, the “Total Cell Count” value [1] was 175 and 235 and the “Population Apoptotic (%)” value [2] was 43% and 53%. The “Population Fragmented Nuclei (%)” value [2] was 11% and 17%, the “Population Healthy Nuclei (%)” value [2] was 71% and 78% and the “Population Hoechst High Intensity Objects (%)” value [2] was 0%. The “Population Membrane Permeable-Phenotype (%)” value [2] was 4% and 3%, the “Population Mitochondria Different-Phenotype (%)” value [2] was 3% and 4% and the “Population Mitotic Cells (%)” value [2] was 56% and 46%. The “Population Normal (%)” value [2] was 100%, the “Population Tubulin-Different-Phenotype (%)” value [2] was 21% and 12% and the “Total Cell Count” value [2] was 244 and 283. For the same molecule, the “Population Apoptotic (%)” value [3] was 52% and 62%, the “Population Fragmented Nuclei (%)” value [3] was 6% and 18% and the “Population Healthy Nuclei (%)” value [3] was 69% and 67%. For the same molecule, the “Population Hoechst High Intensity Objects (%)” value [3] was 1% and 0%, the “Population Membrane Permeable-Phenotype (%)” value [3] was 12% and 7% and the “Population Mitochondria Different-Phenotype (%)” value [3] was 0% and 1%. The “Population Mitotic Cells (%)” value [3] was 47% and 37%, the “Population Normal (%)” value [3] was 98% and 100% and the “Population Pyknosed Nuclei (%)” value [3] was 23% and 14%. For the same molecule, the “Population Tubulin-Different-Phenotype (%)” value [3] was 20% and 11%, the “Total Cell Count” value [3] was 161 and 242 and the “Population Apoptotic (%)” value [4] was 65% and 83%. The “Population Fragmented Nuclei (%)” value [4] was 16% and 21%, the “Population Healthy Nuclei (%)” value [4] was 76% and the “Population Hoechst High Intensity Objects (%)” value [4] was 0%. For the same molecule, the “Population Membrane Permeable-Phenotype (%)” value [4] was 3% and 2%, the “Population Mitochondria Different-Phenotype (%)” value [4] was 2% and 0% and the “Population Mitotic Cells (%)” value [4] was 35% and 16%. The “Population Normal (%)” value [4] was 100%, the “Population Pyknosed Nuclei (%)” value [4] was 7% and 2% and the “Population Tubulin-Different-Phenotype (%)” value [4] was 20% and 10%. The “Total Cell Count” value [4] was 265 and 295, the “Population Apoptotic (%)” value [5] was 53% and 75% and the “Population Fragmented Nuclei (%)” value [5] was 9% and 18%. The “Population Healthy Nuclei (%)” value [5] was 72% and 73%, the “Population Hoechst High Intensity Objects (%)” value [5] was 0% and the “Population Membrane Permeable-Phenotype (%)” value [5] was 8% and 4%. The “Population Mitochondria Different-Phenotype (%)” value [5] was 1% and 2%, the “Population Mitotic Cells (%)” value [5] was 46% and 25% and the “Population Normal (%)” value [5] was 100% and 99%. For the same molecule, the “Population Pyknosed Nuclei (%)” value [5] was 18% and 8%, the “Population Tubulin-Different-Phenotype (%)” value [5] was 11% and 7% and the “Total Cell Count” value [5] was 175 and 251. For the same molecule, the “Population Apoptotic (%)” value [6] was 76% and 100%, the “Population Fragmented Nuclei (%)” value [6] was 21% and 26% and the “Population Healthy Nuclei (%)” value [6] was 73% and 72%. For the same molecule, the “Population Hoechst High Intensity Objects (%)” value [6] was 0%, the “Population Membrane Permeable-Phenotype (%)” value [6] was 4% and 1% and the “Population Mitochondria Different-Phenotype (%)” value [6] was 0%. The “Population Mitotic Cells (%)” value [6] was 23% and 0%, the “Population Normal (%)” value [6] was 100% and the “Population Pyknosed Nuclei (%)” value [6] was 4% and 0%. For the same molecule, the “Population Tubulin-Different-Phenotype (%)” value [6] was 12% and 3% and the “Total Cell Count” value [6] was 292 and 324.
